Experiments:
[1] = biological target: T1, Hematopoietic prostaglandin D synthase (Homo sapiens, UniProt O60760); experiment: Inhibition of human H-PGDS expressed in Escherichia coli BL21 assessed as rate of glutathione-chloro-dinitro benzene conjugation at 50 uM
Procedure, shortened: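 GSH–CDNB conjugation by E. coli BL21 DE3-expressed, GSH-affinity purified human H-PGDS (2.5 ng/ml). Buffer was 0.1 M Tris HCl pH 8.0 with 2 mM MgCl2, 1 mM CDNB, 2 mM GSH and 10% ethanol. Read at A340 nm over 10 min at 25 C. Percent inhibition at 50 uM inhibitor, mean ± SD of triplicates.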

[2] = biological target: T1, Hematopoietic prostaglandin D synthase; experiment: Inhibition of human H-PGDS expressed in Escherichia coli BL21 assessed as rate of glutathione-chloro-dinitro benzene conjugation
Procedure, shortened: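 Recombinant human H-PGDS from E. coli BL21 DE3 (pET17b, uninduced), GSH-affinity purified. Reaction: 0.1 M Tris HCl pH 8.0, 2 mM MgCl2, 1 mM CDNB, 2 mM GSH, 2.5 ng/ml enzyme, 10% (v/v) ethanol. Conjugate formation followed at A340 nm over 10 min, 25 C. Eight inhibitor concentrations bracketing IC50, background-corrected for solvent. Nonlinear regression, triplicates, mean ± SEM.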

T1 sequence (O60760 whole entry): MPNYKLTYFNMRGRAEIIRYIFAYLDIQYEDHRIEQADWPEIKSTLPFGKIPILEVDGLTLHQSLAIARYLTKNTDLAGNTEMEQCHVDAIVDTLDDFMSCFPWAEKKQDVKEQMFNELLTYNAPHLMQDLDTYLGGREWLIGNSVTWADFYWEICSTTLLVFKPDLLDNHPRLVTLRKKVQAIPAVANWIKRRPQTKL

inhibition [1] | IC50 [2] | SMILES
0% | – | O=C(O)Cc1ccccc1Nc1c(Cl)cccc1Cl
0% | – | COc1ccc2c(c1)c(CC(=O)O)c(C)n2C(=O)c1ccc(Cl)cc1
17% | – | O=C(O)CCCCCC[C@H]1C(=O)NC(=O)N1CCC(O)C1CCCCC1 (stereo not given in full)
5.1% | – | O=C(O)c1ccc2ccccc2c1Br
25.3% | 122 µM | C=C(CC)C(=O)c1ccc(OCC(=O)O)c(Cl)c1Cl [ETHACRYNIC ACID]
100% | 1.8 µM | c1ccc(C(OC2CCN(CCCc3nnn[nH]3)CC2)c2ccccc2)cc1
78.2% | 9.2 µM | O=C(c1ccccc1)c1cccs1
42.6% | – | COC(=O)Nc1nc2cc(C(=O)c3cccs3)ccc2[nH]1
8.6% | – | O=C(Nc1ccccc1)Nc1cccc(C(=O)O)c1
0% | – | CC1(C)Cc2c(-c3ccccc3)c(-c3ccc(Cl)cc3)c(CC(=O)O)n2C1
100% | 0.2 µM | Nc1c(S(=O)(=O)O)cc(Nc2ccc(Nc3nc(Cl)nc(Nc4ccccc4S(=O)(=O)O)n3)c(S(=O)(=O)O)c2)c2c1C(=O)c1ccccc1C2=O [CIBACRON BLUE]
0% | – | O=C(O)COc1ccc(C(=O)c2cccs2)c(Cl)c1Cl
– | > 300 µM | COC(=O)Nc1nc2ccc([S+]([O-])c3ccccc3)cc2[nH]1 (stereo not given) [OXFENDAZOLE]
0% | – | COC(=O)Nc1nc2cc([S+]([O-])c3ccccc3)ccc2[nH]1 (stereo not given)
0% | – | O=C(O)c1cc(/N=N/c2ccc(S(=O)(=O)Nc3ccccn3)cc2)ccc1O
0% | – | Cc1cc(CC(=O)O)n(C)c1C(=O)c1ccc(Cl)cc1
0% | – | O=C(O)CCn1c2c(c3ccccc31)C[C@H](NS(=O)(=O)c1ccc(F)cc1)CC2
41.8% | 105 µM | COc1ccc(C(=O)c2cccs2)cc1

SMILES | inhibition [1] | IC50 [2]
O=C1OC(c2ccc(O)c(S(=O)(=O)O)c2)(c2ccc(O)c(S(=O)(=O)O)c2)c2c(Br)c(Br)c(Br)c(Br)c21 [SULFOBROMOPHTHALEIN] | 66.9% | 27 µM

Source: ChEMBL document CHEMBL1154723, “Identification and characterisation of new inhibitors for the human hematopoietic prostaglandin D2 synthase” (Eur J Med Chem, 2010)
